Compound activity (PubChem)
Most compounds without a hit are left out; they make up all but 4.4% or so of the library.
HIF act: HIF pathway transcriptional activation; U2OS HRE-luciferase reporter, luminescence; normalized: DMSO 0%, desferrioxamine 100%; activation, % at 7.5 µM (by protocol); hit rate 0.32% among 300,000;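 active = mean activation of at least 10% of the iron chelator positive control signal, with at least half of replicates also reaching 10%; inconclusive = mean and replicate majority disagree about reaching 10%; inactive = mean and most replicates under 10%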
Calb FLC: C. albicans growth modulation with fluconazole; growth inhibition, % (concentration not given with the values); hit rate 0.57% among 300,000; C. albicans CaCi-2 (fluconazole-resistant clinical isolate) + fluconazole, Alamar Blue growth, 48 h;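 active = growth inhibition above about 58% in most replicates, limit read from the data, passing the limit was not always enough; inconclusive = exactly half the replicates above a set limit; inactive = most replicates below a set limit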;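 also: all wells also contain fluconazole at 8 µg/ml as a sub-toxic cotreatment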
HSF1 inhib: HSF1 inhibition. NIH3T3-HGL HSE-luciferase, MG132-induced, luminescence 8 h; hits give low values. activity change, negative = inhibition, % at 7.5 µM (by protocol). hit rate 0.77% among 300,000. AID 2098;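 active = more than half of replicate wells show activity change below -50%, luminescence cut by over half; inconclusive = some wells, but at most half, below -50%; inactive = no replicate well below -50%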;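 also: luciferase reports HSF-1 transcriptional activity via heat shock element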
HSF1 activator: increases HSF-1 driven luciferase reporter signal; NIH3T3-HGL HSF-1 luciferase reporter, MG132, 8 h; 100% = twice DMSO control signal; activation, % at 9 µM; hit rate 1.7% among 300,000; AID 504408;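 active = mean replicate activation of at least 50% with a set share of replicates each reaching 50%; inconclusive = only one of those two conditions met; inactive = mean below 50% and too few replicates reaching it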
T cruzi repl: T. cruzi replication inhibition; inhibition, % (no concentration beside the values); T. cruzi beta-gal in NIH3T3, luminescence, 90 h; hit rate 1.4% among 300,000;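 active = mean inhibition across valid replicates above about 55%, limit read from the data; inconclusive = mean below that limit but half or more replicates reach it; inactive = mean below it, under half of replicates reach it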;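 also: signal also drops with host cell toxicity which is not excluded here; higher percent means less beta-gal luminescence so fewer parasites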
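Test system: β-gal T. cruzi (Tulahuen C4) inside NIH/3T3 cells / Quantity: 5,000 cells/well / Measured by: luminescence from GalScreen with 0.05% NP40, read after 60 min / Medium: DMEM plus 2% FBS / Measure: parasite load inhibition, % / Reagent: Tulahuen C4 trypomastigotes, 5000/well / Schedule: co-culture of at least 90 h after 3 h attachment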
Numbers stand for hits; n = inactive; u = inconclusive; x = no result shown.

SMILES | HIF act | Calb FLC | HSF1 inhib | HSF1 activator | T cruzi repl
Cc1cc(C)c(NC(=O)Cn2c([N+](=O)[O-])cnc2C)c(C)c1 | n | n | n | n | n
CCOC(=O)Cc1nn(C)c(=O)c2ccccc12 | n | n | n | n | n
Cc1ccc(NC(=S)N(Cc2cccs2)Cc2cc3cccc(C)c3[nH]c2=O)cc1 | 889 | n | n | u | n
Cc1noc(C)c1COC(=O)C1CC(O)CN1S(=O)(=O)c1ccc(Cl)cc1 (stereo unspecified) | 61 | n | n | n | n
CCN(CC)CCn1c2ccccc2c2nc3ccc([N+](=O)[O-])cc3cc21 | n | n | n | 121 | n
CCOC(=O)Cc1nn(CC)c(=O)c2ccccc12 | 90 | n | n | n | n
Cc1cccc(Nc2nc(N)nc(CCl)n2)c1 | n | n | n | n | 68
CO/N=C/c1ccc(N2CCN(C(=O)c3ccc(C)cc3)CC2)c([N+](=O)[O-])c1 | n | 109 | n | n | n
CSc1nc(Cc2ccccc2)cc(=O)[nH]1 | n | n | -65 | n | n
Cc1cc(C)cc(N2C(=O)C3C4C=CC(C4)C3C2=O)c1 (stereo unspecified) | n | n | n | n | n
Cc1cccc(NC(=O)c2sc3ncn(CC(=O)N4CCN(c5ccccn5)CC4)c(=O)c3c2C)c1 | n | n | n | n | n
CN1CCN(C(=O)c2cc([N+](=O)[O-])cc([N+](=O)[O-])c2)CC1 | n | n | -64 | n | n
CS(=O)(=O)Nc1cccc(C(=O)OCCCOc2ccc(F)cc2)c1 | n | n | n | n | n
O=c1[nH]c(SCc2ccccc2)nc2c1sc1ccccc12 | n | n | n | n | n
Cc1ccccc1Cn1cc(S(=O)(=O)c2ccc(C(C)C)cc2)c(=O)c2cc3c(cc21)OCO3 | n | n | n | 78 | n
CCOc1ccc(NC(=O)COC(=O)C2(C)CC2(Cl)Cl)c([N+](=O)[O-])c1 (stereo unspecified) | n | n | -53.3 | n | n
CCN(CC)CCNC(=O)C(=O)Nc1ccc(C(=O)OC)cc1 | n | n | n | n | n
CC(=O)c1cccc2c(O)c(C3=Nc4ccccc4C3=O)[nH]c12 | n | n | n | 62 | n
CC(=O)CSc1nc2c(c(=O)[nH]c(=O)n2C)n1Cc1cccc(Br)c1 | n | n | n | 58 | n
CCOc1ccc(OCCCCN2CCCC2)cc1 | n | n | n | n | n
CCN(CC(=O)Nc1ccc(NC(C)=O)cc1)C(=O)COc1ccccc1Cc1ccccc1 | n | n | n | n | n
CC(C)C[C@H](NC(=O)c1nc[nH]c1C(=O)N(C)Cc1ccccc1)C(=O)OCc1ccccc1 | n | n | n | n | n
COc1ccc(-c2nnc(SCC(=O)N3CCCC3)o2)c(OC)c1 | n | n | n | n | n
CCCOc1ccc(OCCSc2nnc(N)s2)cc1 | n | n | n | 125 | n
Brc1ccccc1OCCCn1cnc2ccccc21 | n | n | n | 60.7 | n
SMILES | HIF act | Calb FLC | HSF1 inhib | HSF1 activator | T cruzi repl
COc1ccc(C2=NN(C(C#N)c3ccc(OC)c(OC)c3)C(c3ccccc3)C2)cc1 (stereo unspecified) | n | n | n | 90.2 | n
CS(=O)(=O)c1ncc(Cl)c(C(=O)Nc2ccc3ccccc3c2)n1 | n | n | -93 | n | n
Cc1ccc(-c2c[n+]3c(n2-c2ccccc2)CCC3)cc1 | n | n | n | n | 55
CN1C(=O)/C(=C/c2ccccc2F)Sc2ccc(C(=O)N3CCCC3)cc21 | n | n | n | n | n
Cc1csc(NC(=O)CSc2nnc(CCNC(=O)c3cccs3)n2C)n1 | n | n | n | n | n
Cc1ccc(CS(=O)(=O)Cc2ccc(C(=O)NCCc3ccccc3)o2)cc1 | n | n | n | n | n
N#CCc1nn(-c2ccc(Cl)cc2)c(N)c1C#N | n | n | n | n | n
Cn1cc(C(=O)N/N=C/C(Br)=C\c2ccccc2)ccc1=O | n | n | n | 87 | n
O=C(NCCSCc1ccco1)Nc1ccc(Cl)cc1 | n | n | n | n | n
COc1ccc(-c2cc(-c3ccccc3O)[nH]n2)cc1 | n | n | n | 85 | n
Fc1ccc2[nH]c3c(N4CCc5ccccc5C4)ncnc3c2c1 | n | n | n | n | n
CCCCS(=O)(=O)/C=C\C1C2C=CC(C2)C1S(=O)(=O)CCCC (stereo unspecified) | n | n | n | n | n
CC(C)(C)NC(=O)CN(Cc1cccs1)C(=O)C1COc2ccccc2O1 (stereo unspecified) | n | n | n | n | n
Cc1cc(C)c(S(=O)(=O)N2CCc3ccccc32)c(C)c1 | n | n | n | n | n
O=C(O[C@H]1[C@H](Oc2ccccc2COC(=O)C2(O)C=CCCC2=O)O[C@H](CO)[C@@H](O)[C@@H]1O)c1ccccc1 (stereo partly specified) | n | x | n | n | n
CCOc1ccc2nc(NC(=O)C3CCCN(S(=O)(=O)c4cccc5nonc45)C3)sc2c1 (stereo unspecified) | n | n | n | n | 57
O=C(Nc1ccc(-c2nc3ccccc3o2)cc1)c1cccnc1 | n | n | n | 55 | n
COCC(C)n1c(SCC(=O)NNC(=O)c2ccc(F)cc2)nc2ccccc2c1=O (stereo unspecified) | n | n | n | n | n
O=C(Cc1ccc(F)cc1)Nc1cccc(-c2cn3c(n2)SCC3)c1 | n | n | n | n | n
COc1ccc(Cn2nnnc2C(c2cc(OC)ccc2OC)N2CCC(C(N)=O)CC2)cc1 (stereo unspecified) | n | n | n | n | n
COc1ccccc1NC(=O)Cn1c(CCC(=O)O)ccc1-c1ccc(C)cc1 | n | n | n | n | n
O=[N+]([O-])c1cccc(-c2nnc(-c3ccccc3)o2)c1 | n | n | -78 | n | n
CCc1cccc(N(C(=O)c2csnn2)C(C(=O)NC(C)(C)CC)c2ccccn2)c1 (stereo unspecified) | n | n | n | n | n
COCCNC(=O)C(c1ccc(C)o1)N(CCOC)C(=O)Cn1nnc2ccccc21 (stereo unspecified) | n | 82 | x | x | n
CC(C)OCCCn1c(=N)c(C(N)=S)cc2c(=O)n3ccccc3nc21 | n | n | n | n | 69.0
CCN(Cc1ccccc1)C(c1ccncc1)c1nnnn1C(C)(C)C (stereo unspecified) | n | n | n | n | n
COc1ccc(C(=O)N2CCCC(c3nc(-c4cccs4)no3)C2)cc1 (stereo unspecified) | n | n | n | 59 | n
O=C(NCC(c1cccnc1)N1CCN(c2ccc(F)cc2)CC1)c1ccccc1 (stereo unspecified) | n | n | n | n | n
Cc1nnc(NC(=O)CSc2nnc(CC(=O)Nc3ccccc3C)n2C)s1 | n | n | n | n | n
